Screens: PubChem, several laboratories
Compounds with a hit are over-represented: about 2.2% of the library has one in this group of screens.
rCAG binder: binds r(CAG) RNA repeats; actives 1.3% (n = 370,000); inhibition, % at 3 µM; r(CAG) RNA repeat, TO-PRO-1 dye displacement fluorescence;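 active means inhibition above the plate cutoff, the mean of all test compounds on that plate plus 3 SD, cut at about 35% in these data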;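 further: higher means more dye released from RNA so lower well fluorescence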
ARFGAP1 inh: rat ARFGAP1 inhibition. actives 0.26% (n = 360,000). AID 651572. inhibition, % at 16.5 µM. Arfgap1-stimulated ARF1 GTP hydrolysis, GDP FP detection;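 active means inhibition above a per-plate limit, mean inhibition of low control wells plus 3 SD, cut at about 25% in these data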
Target sequence (Q62848 1-136 limits assumed): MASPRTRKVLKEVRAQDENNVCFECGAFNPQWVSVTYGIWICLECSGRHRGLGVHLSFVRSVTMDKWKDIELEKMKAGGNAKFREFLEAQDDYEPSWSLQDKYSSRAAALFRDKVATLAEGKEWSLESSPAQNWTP
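Repeats: one replicate per compound; assay system: rat Arfgap1 catalytic domain, aa 1-136; times: enzyme reaction 120 min at 25 °C after 20 min preincubation; detection: FP of antibody-bound GDP Alexa 633 tracer, ex 620/em 688 nm; benchmarks: high control wells lacking Arfgap1, low control full reaction with DMSO; reagent: human ARF1(Δ1-17)-GTP substrate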
NadD inh: blocks S. aureus nicotinate mononucleotide adenylyltransferase; purified NadD enzyme, colorimetric absorbance read-out; inhibition, % at 20 µM; actives 0.78% (n = 360,000); in the data active means inhibition above about 26%
ASAP1 GAP inh: inhibitors of human ASAP1 ArfGAP activity. Q9ULH1. ASAP1-stimulated ARF1 GTP hydrolysis, GDP FP detection. inhibition, % at 16.5 µM. actives 0.19% (n = 360,000). AID 624377; in the data active means inhibition above about 25%
ARFGAP1 confirm: rat ARFGAP1 inhibition, confirmed. actives 30% (n = 890). ARFGAP1-stimulated ARF1 GTP hydrolysis, GDP tracer FP. inhibition, % at 16.5 µM. AID 651608. shares compounds with ARFGAP1 inh;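 active means average inhibition over triplicates above the hit cutoff set in the earlier primary screen, cut at about 25% in these data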
Target sequence (Q62848 whole entry, looked up): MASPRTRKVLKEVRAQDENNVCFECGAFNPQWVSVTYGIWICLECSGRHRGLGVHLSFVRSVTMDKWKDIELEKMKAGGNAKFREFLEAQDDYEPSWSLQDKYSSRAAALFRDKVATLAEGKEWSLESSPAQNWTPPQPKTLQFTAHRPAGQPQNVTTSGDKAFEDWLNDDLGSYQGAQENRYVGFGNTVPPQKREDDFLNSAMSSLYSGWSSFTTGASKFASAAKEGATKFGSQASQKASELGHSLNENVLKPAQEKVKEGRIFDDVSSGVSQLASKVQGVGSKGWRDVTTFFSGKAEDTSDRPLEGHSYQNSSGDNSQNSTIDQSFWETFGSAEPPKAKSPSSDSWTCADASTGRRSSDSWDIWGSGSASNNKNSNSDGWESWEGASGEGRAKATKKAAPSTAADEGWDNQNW
Large screens that a line does not name were inactive (follow-up assays come after a bar, where shown); ! = not confirmed by another sample.

CCS(=O)(=O)Nc1cccc(C2=NN(S(=O)(=O)c3ccccc3)C(c3ccco3)C2)c1 (stereo not drawn)	none
CCOc1ccc(-c2[nH]ncc2-c2ccccc2)c(O)c1	ARFGAP1 inh 25 | ARFGAP1 confirm inactive
CCOC(=O)c1c(-c2ccc(C)cc2)csc1NC(=O)C1CC=CCC1C(=O)O (stereo not drawn)	none
CC(C)CCNC(=O)C1CCN(S(=O)(=O)c2ccc3nc4c(c(C(=O)O)c3c2)CCCCC4)CC1	none
COC(=O)Cn1c(=NC(=O)c2nc3ccccc3s2)sc2cc(S(N)(=O)=O)ccc21	none
CCOc1cc(C2C3=C(CC(C)(C)CC3=O)OC3=C2C(=O)CC(C)(C)C3)cc([N+](=O)[O-])c1O	none
Cc1ccc(S(=O)(=O)Nc2ccccc2C(O)c2ccccc2)cc1 (stereo not drawn)	ARFGAP1 inh 26 | ARFGAP1 confirm inactive
CS(=O)(=O)N(CC(=O)N1CCN(c2ccccc2F)CC1)c1ccc2c(c1)OCCO2	ARFGAP1 inh 34 | ARFGAP1 confirm inactive
C[C@@H]1CCN(C2CC2)S(=O)(=O)c2ccc(N3CCC[C@H]3CO)cc2O1	none (no result: ARFGAP1 inh, NadD inh, ASAP1 GAP inh)
O=C(NCC1CCN(c2ccc(S(=O)(=O)N3CCOCC3)cc2)CC1)c1ccc(Cl)cc1	ARFGAP1 inh 26 | ARFGAP1 confirm inactive
O=C(Nc1cccc(-c2cc3ccccc3oc2=O)c1)c1ccc(Br)o1	ARFGAP1 inh 27 | ARFGAP1 confirm inactive
Cc1ccc(S(=O)(=O)N2C[C@H]3C(=O)C[C@@H](c4ccccc4)N(S(=O)(=O)c4ccc(Br)cc4)[C@H]3C[C@H]2c2ccccc2)cc1	none
Cc1cccc(NC(=O)CCN2CCC(C)CC2)c1	ARFGAP1 inh 27 | ARFGAP1 confirm inactive
CCOC(=O)[C@@]12CCCC3=C1N(CCC3)C(=O)[C@H]2CC(=O)N1CCOCC1	none (no result: ARFGAP1 inh, NadD inh, ASAP1 GAP inh)
CCN1C(=O)N(C)C(N(O)C(=O)NC)C1(C)C (stereo not drawn)	ARFGAP1 inh 26 | ARFGAP1 confirm inactive
NS(=O)(=O)c1ccc(Nc2ccc3cc(S(=O)(=O)N4CCCCC4)ccc3n2)cc1	ARFGAP1 inh 47 | ARFGAP1 confirm 52
CC(=O)Nc1ccc(SC(Sc2ccc(NC(C)=O)cc2)c2ccccc2)cc1	ARFGAP1 inh 30.4 | ARFGAP1 confirm inactive
N#CCC[C@H]1CC[C@]2(CCCN(S(=O)(=O)c3ccccc3)C2)O1	none (no result: ARFGAP1 inh, NadD inh, ASAP1 GAP inh)
O=C(NC(c1ccc(F)cc1)c1ccc2ccccc2n1)C1CCN(Cc2cccc(C(F)(F)F)c2)CC1 (stereo not drawn)	ARFGAP1 inh 28 | ARFGAP1 confirm inactive
COc1cc(OC)cc(-c2sc3ccc(OC)cc3c2-c2ccc(O)cc2)c1	ARFGAP1 inh 25.6 | ARFGAP1 confirm inactive
COc1ccc(NC(=O)c2ccc(NC(=O)COC(=O)CC(NC(=O)c3ccccc3Cl)c3ccccc3)cc2)cc1 (stereo not drawn)	ARFGAP1 inh 26 | ARFGAP1 confirm inactive
O=C(N/N=C/c1ccco1)c1cc(-c2ccccc2)nc2ccccc12	none
Cc1ccc(S(=O)(=O)N2[C@@H](c3ccccc3F)C(C(=O)O)=CC[C@H]2c2cccc(Cl)c2)cc1	none
Cc1ccc2nc(-c3ccc(NC(=O)COC(=O)c4ccco4)cc3)sc2c1	none
Cc1ccc(C(=O)O)cc1NS(=O)(=O)c1ccc2ccccc2c1	none
COC(=O)c1cc(-c2cccc(C(C)C)c2)c(=O)n2c1CCC2	none (no result: ARFGAP1 inh, NadD inh, ASAP1 GAP inh)
COc1ccc(/C(C)=N/NC(=O)c2nnn(-c3nonc3N)c2CN(C)c2ccccc2)cc1	none
COC(=O)C1CN(C2CCCC2)CCS(=O)(=O)N1Cc1cn(Cc2ccc(C)cc2)nn1 (stereo not drawn)	none (no result: ARFGAP1 inh, NadD inh, ASAP1 GAP inh)
Cc1ccc(-c2cc3nc(C)cc(C)n3n2)cc1	none
CCC(O)(c1ccc(NC(=O)OC(C)(C)C)cc1)c1cc(OC)cc(OC)c1 (stereo not drawn)	none (no result: ARFGAP1 inh, NadD inh, ASAP1 GAP inh)
COc1cc(C(=O)OC(C)CN2C(C)CCCC2C)cc(OC)c1OC (stereo not drawn)	ARFGAP1 inh 32 | ARFGAP1 confirm inactive
CC1(C)Cc2c(cnn2-c2ccccc2)-c2c1c1ccccc1n2CC(O)CCl (stereo not drawn)	ARFGAP1 inh 26 | ARFGAP1 confirm inactive
Cc1nn(Cc2ccc(C(=O)Nc3ccc(C(=O)OC(C)C)cc3)o2)c(C)c1Cl	ARFGAP1 inh 26 | ARFGAP1 confirm 27
CCOc1ccccc1N1CCN(c2nc3ccccc3nc2C(C#N)C(=O)OC)CC1 (stereo not drawn)	none
Cc1ccc(S(=O)(=O)N2CCSCCSCCSCCSCC2)cc1	none
CC1=CC(=O)c2ccccc2C1=O	ARFGAP1 inh 26.1! | ARFGAP1 confirm inactive
Cc1c(-c2ccc(F)cc2)nc(N)c(C#N)c1-c1ccco1	none
O=C(Nc1ccncc1)c1cn(-c2ccccc2)nc1-c1cccs1	ARFGAP1 inh 26 | ARFGAP1 confirm inactive
COc1ccc(-c2noc(C3CCCN(C(=O)Nc4ccc(C)c(F)c4)C3)n2)cc1 (stereo not drawn)	none (no result: ARFGAP1 inh, NadD inh, ASAP1 GAP inh)
CCOc1ccc(-n2c(SCc3ccc([N+](=O)[O-])cc3)nnc2-c2ccccc2)cc1	ARFGAP1 inh 33 | ARFGAP1 confirm inactive
CC(C)N1CCN(Cc2ccc(-c3ccccc3Cl)o2)CC1CCO (stereo not drawn)	ARFGAP1 inh 29 | ARFGAP1 confirm inactive
CCCOc1ccc(C(=O)Nc2ccc(S(=O)(=O)N3C[C@@H]4C[C@@H](C3)c3cccc(=O)n3C4)cc2)cc1	ARFGAP1 inh 25.1 | ARFGAP1 confirm inactive
CCOC(=O)Cc1csc(N/C(=N/S(=O)(=O)c2ccc(F)cc2F)c2ccccc2)n1	ARFGAP1 inh active | ARFGAP1 confirm inactive
Cc1ccccc1Cn1cc(CN2[C@@H](CC(C)C)COc3cc(Br)ccc3S2(=O)=O)nn1	none (no result: ARFGAP1 inh, NadD inh, ASAP1 GAP inh)
COc1cc(C(C#N)N2CCC(c3ccccc3)=N2)ccc1O (stereo not drawn)	ARFGAP1 inh 27 | ARFGAP1 confirm inactive
CCC(C)C(=O)Nc1cc(OC)c(OC)cc1C(=O)O (stereo not drawn)	ARFGAP1 inh 28.2 | ARFGAP1 confirm inactive
COc1ccc(CCn2c(SCC(=O)Nc3cc(C)on3)nc3ccsc3c2=O)cc1OC	ARFGAP1 inh 37.4 | ARFGAP1 confirm 34.8
COc1cc(Nc2cc(C)n(-c3cc(OC)cc(OC)c3)c(=O)c2)cc(OC)c1	none (no result: NadD inh)
COc1cc(/C=C/C(=O)O)cc(OC)c1OC	none
COCc1cccc(-c2csc(C(C)(NC(C)=O)c3ccccc3)n2)c1 (stereo not drawn)	none
COc1ccc(/C=C2\Oc3cc(OCC(=O)N4CCC[C@H]4C(=O)O)ccc3C2=O)c(OC)c1OC	ARFGAP1 inh 26 | ARFGAP1 confirm inactive
COc1ccc(C(c2oc(CO)cc(=O)c2O)c2oc(CO)cc(=O)c2O)cc1OC	ARFGAP1 inh 26.9 | ARFGAP1 confirm inactive
COc1cc(/C=C2\SC(N)=NC2=O)ccc1OCC(=O)Nc1ccc(C)cc1	ARFGAP1 inh 45 | ARFGAP1 confirm 72
CCCCCc1c2c(cc(O)c1C(=O)O)OC(=O)c1c(cc(OC)cc1C(=O)CCCC)O2	none (no result: rCAG binder, ARFGAP1 inh, ASAP1 GAP inh)
NS(=O)(=O)c1ccc(S(=O)(=O)N2CCCC2)cc1	none
CCN1CCCC1CNC(=O)c1ccc2c(c1)NC(=O)/C(=C\c1ccc(OC)c(OC)c1)S2 (stereo not drawn)	ARFGAP1 inh 39 | ARFGAP1 confirm 83
